Data as given in the EternaBench riboswitch data.

Test system: MS2 coat protein
Assay: apparent Kd, MS2 coat protein; higher = weaker binding; RNA-MaP array; theophylline 2 mM where present
Outline: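 Two titrations, one without ligand and one with constant ligand, were run with SNAP-549-labelled MS2 coat protein from 0.7 or 1.5 nM, doubling to 3 µM. The targets were designs transcribed by stalled E. coli RNA polymerase on Illumina sequencing-chip clusters, in 100 mM Tris-HCl pH 7.5, 80 mM KCl, 4 mM MgCl2, BSA, DTT, yeast tRNA and Tween-20. The apparent Kd is the median of filtered per-cluster binding-curve fits, with green signal normalised to red-channel RNA signal and control-cluster median Fmax.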

[1] = designed as: OFF switch for theophylline, no ligand
[2] = ligand present: theophylline, designed as: OFF switch for theophylline
[3] = designed as: ON switch for theophylline, no ligand
[4] = ligand present: theophylline, designed as: ON switch for theophylline

AAACAUUGCUCAGAUACCAGACAUGAGGAUCACCCAUGUACCAAGGUAAAGAAAUAACGUGUCCCUUGGCAGCUGAGCAAUGAAA
apparent Kd [1]: 10.2 nM | apparent Kd [2]: 109 nM

AAACAUUGCUGCGAUACCAGACAUGAGGAUCACCCAUGUACCAAGGUAAGAAAAUAACAUGUCCCUUGGCAGCGCAGCAAUGAAA
apparent Kd [1]: 16.4 nM | apparent Kd [2]: 418 nM

AAACGUUGCUCAGAUACCAGACAUGAGGAUCACCCAUGUACCAAGGUAACCGAAAGGCAUGUCCCUUGGCAGCUGAGCAACGAAA
apparent Kd [1]: 12.8 nM | apparent Kd [2]: 262 nM

AAACGUUGCUGCGAUACCAGACAUGAGGAUCACCCAUGUACCAAGAAAACGUACAUAAAUGUCCCUUGGCAGCGCAGCAACGAAA
apparent Kd [1]: 582 nM | apparent Kd [2]: 1110 nM

AAAGGCGGGCAGGAUACCAGCGCUAACAUGAGGAUCACCCAUGUACAAAUAAUAACAUGGUGCCCUUGGCAGCCUGGGCGUCUGC
apparent Kd [3]: 56 nM | apparent Kd [4]: 285 nM

AACUGGGUUCGUGAUACCAGCUCACACAUGAGGAUCACCCAUGUAGUGGGUAAAAUGUGGAGCCCUUGGCAGCACUGUGACCACG
apparent Kd [1]: 13.2 nM | apparent Kd [2]: 60.7 nM

AAGCUGCCAAGAAGGUGAUCCAAAUGUGAUACCAGCUAGGAAACUAGCCCUUGGCAGCACAUGAGGAUCACCCAUGUAAUAAUAA
apparent Kd [1]: 60.8 nM | apparent Kd [2]: 182 nM

AAGGUGAUCCCAGAUACCAGCCUAACAUGAGGAUCACCCAUGUUUGGGACGAAAGUCCCAGGCCCUUGGCAGCUGGGUUGCCAAG
apparent Kd [3]: 225 nM | apparent Kd [4]: 30.3 nM

AAGGUGAUCCUCGAUACCAGCUCAACAUGAGGAUCACCCAUGUAAGCCUGGAAACAGGCGAGCCCUUGGCAGCGAGUUACAUCAA
apparent Kd [3]: 62.1 nM | apparent Kd [4]: 17.8 nM

ACACAUGAGGAUCACCCAUGUCCAAUAGAUACCAGUGAUACAGUGCACCCUUGGCAGCUGUUACUGAGUAAUGGUUCCCUCGGAA
apparent Kd [3]: 36.6 nM | apparent Kd [4]: 46 nM

ACACAUGAGGAUCACCCAUGUUGCAUAGAUACCAGAUAACGUGAGAUCCCUUGGCAGCUAACUGCAUGAACUUGACAUGCAUCAU
apparent Kd [3]: 42.4 nM | apparent Kd [4]: 136 nM

ACAUGAAGAACAGCGGUGGGCGCGCUCGAUACCAGUAUUUUAAACUACCCUUGGCAGCGACAUGAGGAUCACCCAUGUGAGAUGA
apparent Kd [1]: 18.2 nM | apparent Kd [2]: 35.7 nM

ACAUGAGGAUCACCCAUGUCACGGCACGAUACCAGCUGAUGCGGUGGCCCUUGGCAGCGUGACGUUUGGUCCCGCGGAUGACGGG
apparent Kd [3]: 40.8 nM | apparent Kd [4]: 16.8 nM

ACAUGAGGAUCACCCAUGUGGCGUCUUGAUACCAGACCCGCACUAGUCCCUUGGCAGCAACUACGUGAGGGUCGCCCAUGUGUAG
apparent Kd [1]: 35.9 nM | apparent Kd [2]: 46.8 nM

ACAUGAGGAUCACCCAUGUUCCUCGCCGAUACCAGUGAAGAAUUACGCCCUUGGCAGCGGAAAGAGUGUUUUGGAGAUGAGGUAC
apparent Kd [1]: 72.6 nM | apparent Kd [2]: 108 nM

ACGAACUGUAGUGAUACCAGACGUACAUGAGGAUCACCCAUGUUGUAAACAUGGUUAAUAGUCCCUUGGCAGCACAGUUAGUUCG
apparent Kd [1]: 347 nM | apparent Kd [2]: 531 nM

AGAAUACAUGUUUUAAUACGGAAAACUGAUACCAGUGUAUCUAUUCACCCUUGGCAGCAGAGACAUGAGGAUCACCCAUGUAUUA
apparent Kd [3]: 41.3 nM | apparent Kd [4]: 28.6 nM

AGACAUGAGGAUCACCCAUGUAGUAUGGAUACCAGAUGUAGAUUAGUCCCUUGGCAGCUGUGGUGAAGUGAUGCAUUGCUCCUAG
apparent Kd [1]: 23.4 nM | apparent Kd [2]: 25.9 nM

AGAGGUGCAACAGAUACCAGUCUACCGUACCUCAGAGAACAUGAGGAUCACCCAUGUAUAGACCCUUGGCAGCUGAUGUUAUUCA
apparent Kd [1]: 22.3 nM | apparent Kd [2]: 79 nM

AGAUAACAUGGUUUAAUAAGAUAAACUGAUACCAGUGUAUAUAAUCACCCUUGGCAGCAGCAACAUGAGGAUCACCCAUGUAAUA
apparent Kd [3]: 17 nM | apparent Kd [4]: 21.6 nM

AGAUCUUUCGAAAGAAGGAUCUUGUCUGAUACCAGAGACGAAAGUCUCCCUUGGCAGCAGUGCCAACAUGAGGAUCACCCAUGUA
apparent Kd [3]: 20.1 nM | apparent Kd [4]: 21.4 nM

AGAUGACACAGUGGAUAGCAAGAUGCCGAUACCAGCUAGGAAACUAGCCCUUGGCAGCGGUACAUGAGGAUCACCCAUGUAUCCU
apparent Kd [1]: 12.2 nM | apparent Kd [2]: 58.7 nM

AGCCCUGUACUAGAUACCAGCUACAUGAGGAUCACCCAUGUACGAUAAGACUGUCCAUGUAGCCCUUGGCAGCUGCUCGCAUGUA
apparent Kd [1]: 30.6 nM | apparent Kd [2]: 68.8 nM

AGCCCUGUGCUAGAUACCAGCUACAUGAGGAUCACCCAUGUGCGUCAGAAAUGACUGUGUAGCCCUUGGCAGCUACUCGCAUGUA
apparent Kd [1]: 14.5 nM | apparent Kd [2]: 26 nM

AGCGACAUGCAUGAUACCAGCUACAUGAGGAUCACCCAUGUACGUCAGUAAUGACUGUGUAGCCCUUGGCAGCAUAAAGCAUGUC
apparent Kd [1]: 28.8 nM | apparent Kd [2]: 56.7 nM
